Converted amounts (≈) assume the structure as drawn.
Columns and labels:
RIPK1 = target: T1, RIPK1 (Homo sapiens, UniProt Q13546); assay: RIPK1 target engagement; type: in vivo; settings: Part A
T1 sequence (Q13546 1-671): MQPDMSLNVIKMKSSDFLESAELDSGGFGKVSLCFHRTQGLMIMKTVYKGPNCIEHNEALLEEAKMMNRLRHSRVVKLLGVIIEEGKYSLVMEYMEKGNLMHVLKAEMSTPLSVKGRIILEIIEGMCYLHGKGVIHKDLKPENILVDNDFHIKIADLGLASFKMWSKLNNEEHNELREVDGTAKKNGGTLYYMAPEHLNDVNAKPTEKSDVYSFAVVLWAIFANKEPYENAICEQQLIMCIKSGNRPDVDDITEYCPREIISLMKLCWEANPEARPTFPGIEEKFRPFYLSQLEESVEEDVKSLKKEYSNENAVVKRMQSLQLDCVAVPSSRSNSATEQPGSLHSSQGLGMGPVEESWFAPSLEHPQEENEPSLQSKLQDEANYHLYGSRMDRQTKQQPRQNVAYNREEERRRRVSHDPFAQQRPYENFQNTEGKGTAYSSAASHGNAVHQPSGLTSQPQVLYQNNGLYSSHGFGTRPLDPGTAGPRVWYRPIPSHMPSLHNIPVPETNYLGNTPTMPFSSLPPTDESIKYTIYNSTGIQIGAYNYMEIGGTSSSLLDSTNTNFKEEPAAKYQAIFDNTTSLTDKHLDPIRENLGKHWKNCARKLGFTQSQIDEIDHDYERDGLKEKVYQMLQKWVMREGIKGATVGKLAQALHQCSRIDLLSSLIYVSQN

Part B repeat-dose = type: in vivo, human; settings: for AUC: male, human, in vivo, po, AUC0‐tau, plasma, oral, geometric mean (% CV)
CYP3A4 = assay: Plasma 4β-hydroxycholesterol-to-cholesterol ratio as marker of CYP3A4 induction; settings: following 14 days of dosing
Safety and tolerability = settings: for Subjects with drug‐related AEs / Application‐site erythema / Catheter‐site erythema / Contact dermatitis / Headache / Nasopharyngitis / Rash / Subjects with any AE: Part B; for Application‐site erythema / Catheter‐site erythema / Contact dermatitis / Headache / Nasopharyngitis / Rash / Subjects with any AE: 14 days (n = 9)
MIP‐1α = assay: Ex vivo whole blood challenge assay; type: cell-based, human
[1] = Analysis of metabolism in blood, plasma, urine and bile; type: in vivo, human
Method in brief: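 Oral dosing in healthy volunteers. Urine collected at various time points. Bile sampled by Entero-Test in one Part B cohort on Days −1 and 7, about 2 h after the morning dose. Blood/water, plasma, urine and bile analysed for relative levels of parent drug and metabolites.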

[2] = Part A single ascending dose blood pharmacokinetics; type: in vivo, human

CN1C(=O)[C@@H](NC(=O)c2nnc(Cc3ccccc3)[nH]2)COc2ccccc21 [GSK2982772]
Percent TE (RIPK1; 1.5 hours postdose, single doses of 10 mg and above): > 90% | Percent TE (>90% level) (RIPK1; 8 hours postdose, single doses of 40 mg and above): sustained | Percent TE (RIPK1; 48 hours postdose, all dose groups): negligible | AUC (Part B repeat-dose; 20 mg, 20 mg QD, Day 1): 1160 ng·h/mL | AUC (Part B repeat-dose; 20 mg, 20 mg QD, Day 14): 1140 ng·h/mL | AUC (Part B repeat-dose; 60 mg, 60 mg BID, Day 1): 4330 ng·h/mL | AUC (Part B repeat-dose; 60 mg, 60 mg BID, Day 14): 3100 ng·h/mL | AUC (Part B repeat-dose; 60 mg, 60 mg QD, Day 14): 2590 ng·h/mL | AUC (Part B repeat-dose; 120 mg, 120 mg BID, Day 1): 7050 ng·h/mL | AUC (Part B repeat-dose; 120 mg, 120 mg BID, Day 14): 6990 ng·h/mL | Attainment of steady state (trough plasma predose concentration Days 2 to 14) (Part B repeat-dose; repeat dosing): reached a plateau by Day 2 | CYP3A4 induction (CYP3A4): no evidence of CYP3A4 induction | Drug‐related AEs (total number) (Safety and tolerability; Part A, reported in 2 subjects, all of mild intensity): 3 | Subjects with drug‐related AEs (Safety and tolerability; 20 mg QD group): 3 subjects | Application‐site erythema (Safety and tolerability; 20 mg QD): 0 n (%) | Catheter‐site erythema (Safety and tolerability; 20 mg QD): 0 n (%) | Contact dermatitis (Safety and tolerability; 20 mg QD): 1 (11) n (%) | Headache (Safety and tolerability; 20 mg QD): 4 (44) n (%) | Nasopharyngitis (Safety and tolerability; 20 mg QD): 0 n (%) | Rash (Safety and tolerability; 20 mg QD): 0 n (%) | Subjects with any AE (Safety and tolerability; 20 mg QD): 7 (78) n (%) | Subjects with drug‐related AEs (Safety and tolerability; 60 mg BID group): 4 subjects | Application‐site erythema (Safety and tolerability; 60 mg BID): 0 n (%) | Catheter‐site erythema (Safety and tolerability; 60 mg BID): 2 (22) n (%) | Contact dermatitis (Safety and tolerability; 60 mg BID): 5 (56) n (%) | Headache (Safety and tolerability; 60 mg BID): 3 (33) n (%) | Nasopharyngitis (Safety and tolerability; 60 mg BID): 1 (11) n (%) | Rash (Safety and tolerability; 60 mg BID): 1 (11) n (%) | Subjects with any AE (Safety and tolerability; 60 mg BID): 9 (100) n (%) | Application‐site erythema (Safety and tolerability; 60 mg QD): 0 n (%) | Catheter‐site erythema (Safety and tolerability; 60 mg QD): 1 (11) n (%) | Contact dermatitis (Safety and tolerability; 60 mg QD): 3 (33) n (%) | Headache (Safety and tolerability; 60 mg QD): 0 n (%) | Nasopharyngitis (Safety and tolerability; 60 mg QD): 0 n (%) | Rash (Safety and tolerability; 60 mg QD): 3 (33) n (%) | Subjects with any AE (Safety and tolerability; 60 mg QD): 6 (67) n (%) | Application‐site erythema (Safety and tolerability; 120 mg BID): 2 (22) n (%) | Catheter‐site erythema (Safety and tolerability; 120 mg BID): 0 n (%) | Contact dermatitis (Safety and tolerability; 120 mg BID): 0 n (%) | Headache (Safety and tolerability; 120 mg BID): 1 (11) n (%) | Nasopharyngitis (Safety and tolerability; 120 mg BID): 3 (33) n (%) | Rash (Safety and tolerability; 120 mg BID): 0 n (%) | Subjects with any AE (Safety and tolerability; 120 mg BID): 6 (67) n (%) | AEs involving clinical laboratory or electrocardiogram abnormalities (Safety and tolerability; any part of the study): no AEs involving clinical laboratory abnormalities or electrocardiogram abnormalities were reported | Serious AEs, suicidality or deaths (Safety and tolerability; any part of the study): No serious AEs, suicidality or deaths were reported | Overall safety and tolerability (Safety and tolerability; single and repeat doses, healthy adult male volunteers): generally safe and well tolerated | Vital signs, physical, neurological examinations, respiratory assessments (Safety and tolerability; whole study): no clinically significant abnormal findings | IC50 (MIP‐1α; Homo sapiens, read-out: Concentration needed to elicit a half‐maximal response in all assays, all assays (MIP‐1α, MIP‐1β, TE)): ~1.4 ng/mL (≈ 3.71 nM) | Inhibition (mean of MIP‐1α and MIP‐1β) (MIP‐1α; Part B Day 14, 60 mg and 120 mg BID, out to 24 hours posttreatment): maximal inhibition | Inhibition (mean of MIP‐1α and MIP‐1β) (MIP‐1α; Part B Day 14, 1.5 hours and 8 hours postdose, all treatment groups): maximal inhibition | Unchanged drug in urine ([1]; in vivo): trace levels | Unchanged drug in blood and plasma extracts ([1]; single and repeat oral dosing, together with N‐glucuronide metabolite): major circulating drug‐related components | Time to C max ([2]; blood, single dose 10 mg capsule, fasted): 1.5 h | Median time to C max ([2]; blood, single dose 0.1, 0.5 and 2.5 mg in solution, fasted): ≤ 1 h | Time to C max ([2]; blood, single dose 120 mg capsule, fasted): 2.5 h | Dose linearity of kinetics ([2]; dose range 0.1‐120 mg): approximately linear kinetics | half-life ([2]; male, human, whole blood, oral): ~6 h

From paper PMC5723699 (Pharmacology Research & Perspectives, 2017)
